Results as given in publication PMC7717452 (Journal of Enzyme Inhibition and Medicinal Chemistry, 2020).
Values joined by “and” are separate entries in the source; they are usually repeats but may differ in a detail not shown here. Equal values may be shown once. Read-outs that look alike come from different tables or passages of the source.

What was measured:
LiTryS [1] = target: T1, LiTryS (Leishmania infantum, UniProt A4I2Z3); settings: read-out: Ki, nucleotide-binding site of the enzyme; ADP; cited from earlier work
T1 sequence (A4I2Z3 1-652): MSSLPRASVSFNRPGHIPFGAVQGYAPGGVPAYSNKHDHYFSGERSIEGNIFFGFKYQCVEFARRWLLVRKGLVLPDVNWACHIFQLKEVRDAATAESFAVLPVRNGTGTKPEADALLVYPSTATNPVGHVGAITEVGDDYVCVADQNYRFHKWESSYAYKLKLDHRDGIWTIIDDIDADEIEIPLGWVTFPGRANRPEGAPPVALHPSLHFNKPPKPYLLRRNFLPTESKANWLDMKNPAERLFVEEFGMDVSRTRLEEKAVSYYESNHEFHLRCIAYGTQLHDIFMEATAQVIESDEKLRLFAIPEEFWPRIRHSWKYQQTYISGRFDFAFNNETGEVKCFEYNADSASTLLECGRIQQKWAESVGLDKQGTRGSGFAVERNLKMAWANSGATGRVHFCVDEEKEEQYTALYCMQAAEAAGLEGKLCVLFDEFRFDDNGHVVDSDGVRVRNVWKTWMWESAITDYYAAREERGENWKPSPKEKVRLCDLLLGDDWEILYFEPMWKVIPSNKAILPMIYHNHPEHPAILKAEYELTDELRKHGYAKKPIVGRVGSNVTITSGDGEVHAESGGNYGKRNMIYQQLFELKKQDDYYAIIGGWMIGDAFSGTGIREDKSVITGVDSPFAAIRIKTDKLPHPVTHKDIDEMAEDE

[2] = test system: L. braziliensis amastigotes; experiment: Macrophage infection assay, L. braziliensis amastigotes; type: cell-based, Leishmania braziliensis; settings: for SI, L. braziliensis amastigotes: selectivity index, macrophage CC50 and amastigote EC50
Summary of the method: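 J774 macrophages were plated on coverslips at 1 × 10^5 cells/mL in DMEM with 1% FBS. They were infected with stationary-phase L. braziliensis promastigotes (MHOM/BR/01/BA788; 1:20) for 2 h at room temperature, then 22 h at 35 °C. After washing, cells got test compound (5 or 10 µM, or 10–0.01 µM) in 1% DMSO for 24 h at 37 °C and 5% CO2. Cells were EtOH-fixed and DAPI-stained, and 100–200 macrophages were imaged. % infected cells is relative to DMSO.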

L. infantum amastigotes = experiment: Macrophage infection assay, L. infantum amastigotes; type: cell-based, Leishmania infantum; settings: for SI, L. infantum amastigotes: selectivity index, macrophage CC50 and amastigote EC50
Summary of the method: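 J774 macrophages on coverslips (1 × 10^5 cells/mL, DMEM with 1% FBS) were infected with stationary-phase L. infantum promastigotes (1:20) for 2 h at room temperature, then 22 h at 37 °C. After washing, test compound (10–0.01 µM, up to seven concentrations, at least duplicates, 1% DMSO) was added for 24 h at 37 °C. DAPI-stained infected cells were counted by microscopy relative to DMSO. EC50 came from a four-parameter sigmoid fit.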

TbTryS = target: T2, TbTryS (Trypanosoma brucei brucei, UniProt Q8IEX1); experiment: TryS activity end-point assay; type: biochemical
T2 sequence (Q8IEX1 1-627): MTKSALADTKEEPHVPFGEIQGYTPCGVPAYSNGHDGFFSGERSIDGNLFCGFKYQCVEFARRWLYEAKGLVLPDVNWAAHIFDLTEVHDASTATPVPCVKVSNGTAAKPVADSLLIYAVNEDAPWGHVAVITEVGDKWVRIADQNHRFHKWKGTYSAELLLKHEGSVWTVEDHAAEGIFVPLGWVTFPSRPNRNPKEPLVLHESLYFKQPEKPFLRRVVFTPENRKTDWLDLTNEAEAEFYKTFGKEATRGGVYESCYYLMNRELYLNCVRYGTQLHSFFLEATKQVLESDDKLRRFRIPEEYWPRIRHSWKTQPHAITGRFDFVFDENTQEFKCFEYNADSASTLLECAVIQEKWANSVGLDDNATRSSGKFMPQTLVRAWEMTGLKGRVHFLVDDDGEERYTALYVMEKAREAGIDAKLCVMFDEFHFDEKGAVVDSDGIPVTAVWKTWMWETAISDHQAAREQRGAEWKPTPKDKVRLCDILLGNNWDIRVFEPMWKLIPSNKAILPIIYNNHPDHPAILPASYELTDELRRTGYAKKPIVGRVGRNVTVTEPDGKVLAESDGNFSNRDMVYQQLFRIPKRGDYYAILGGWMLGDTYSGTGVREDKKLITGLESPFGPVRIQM
Summary of the method: (§1)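 Recombinant TryS end-point assay in 100 mM HEPES pH 7.4 with 5 mM DTT, 10 mM MgSO4 and 0.5 mM EDTA. ATP was 150 µM and spermidine 2 mM. GSH was 0.25 mM for LiTryS, 0.05 mM for TbTryS and 0.57 mM for TcTryS. Enzyme started the reaction and BIOMOL Green stopped it after 15 min. A650 was read after 20 min at room temperature. Values were corrected with no-enzyme blanks and for compound interference with phosphate. At least quadruplicates; IC50 is given ± 2σn-1.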

TcTryS = target: T3, TcTryS (Trypanosoma cruzi, UniProt Q9GT49); experiment: TryS activity end-point assay; type: biochemical; settings: for IC50: IC50 value, TcTryS, ± 2σ, ~30 assumed for 50 ± 5% inhibition at 30 µM
T3 sequence (Q9GT49 1-647): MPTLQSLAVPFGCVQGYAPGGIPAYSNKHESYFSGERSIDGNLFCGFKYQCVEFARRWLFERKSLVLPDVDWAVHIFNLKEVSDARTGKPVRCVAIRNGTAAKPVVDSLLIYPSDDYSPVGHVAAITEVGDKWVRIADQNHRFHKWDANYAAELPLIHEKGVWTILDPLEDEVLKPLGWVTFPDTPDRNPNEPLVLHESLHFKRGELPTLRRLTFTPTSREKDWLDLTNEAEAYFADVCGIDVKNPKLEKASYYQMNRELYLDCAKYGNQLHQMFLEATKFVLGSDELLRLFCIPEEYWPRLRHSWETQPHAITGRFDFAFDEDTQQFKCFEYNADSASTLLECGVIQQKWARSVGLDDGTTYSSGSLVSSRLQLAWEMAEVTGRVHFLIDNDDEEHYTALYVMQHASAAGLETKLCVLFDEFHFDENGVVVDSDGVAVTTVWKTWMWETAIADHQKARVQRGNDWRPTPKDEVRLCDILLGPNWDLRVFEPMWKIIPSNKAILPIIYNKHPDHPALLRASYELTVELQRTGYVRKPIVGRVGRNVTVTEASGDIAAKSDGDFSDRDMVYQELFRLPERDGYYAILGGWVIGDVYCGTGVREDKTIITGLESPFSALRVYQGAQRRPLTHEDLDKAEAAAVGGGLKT
Summary of the method: as §1

[3] = target: T4, LiTryS (Leishmania infantum trypanothione synthetase) (Leishmania infantum, UniProt A4I2Z3); experiment: TryS activity end-point assay; type: biochemical; settings: for IC50: ± 2σ, ∼30 assumed for 50 ± 5% inhibition at 30 µM
T4 sequence (A4I2Z3 1-652): T1 sequence (A4I2Z3 1-652)
Summary of the method: as §1

[4] = test system: Mouse macrophages from the cell line J774; experiment: Cytotoxicity assay; type: cell-based; settings: 24 h, non-infected J774
Summary of the method: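 J774 mouse macrophages were grown in DMEM with 10% FBS and penicillin/streptomycin at 37 °C in humidified 5% CO2. Cells were seeded at 6 × 10^4 cells/mL and exposed the next day for 24 h to test compound at 100 to 0.001 µM (200 µM for one compound). The WST-1 signal was read at A450. % cytotoxicity was calculated against DMSO-treated and untreated cells, and CC50 is given ± σn–1.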

[5] = test system: L. infantum promastigotes (WT and TryS sKO); experiment: Intracellular low molecular mass thiols, promastigotes; type: cell-based, Leishmania infantum; settings: 7 µM, 24 h
Summary of the method: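 L. infantum promastigotes (MHOM MA67I7MAP263, WT or TryS single knockout) were seeded at 5 × 10^5/mL in RPMI at 28 °C with 7 µM test compound or 1% DMSO for 24 h. Thiols were reduced with 70 mM NaBH4 in 40 mM HEPES pH 8.0, labelled with 2 mM monobromobimane (70 °C, 3 min) and acid-extracted. They were separated by C18 HPLC against GSH/T(SH)2 standards (2.5–75 nmol), and peak areas are given as % of untreated WT. At least duplicates; unpaired t-test.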

LiTryS [6] = target: T1, LiTryS; experiment: Kinetic assays for LiTryS; type: biochemical; settings: double reciprocal plots
Summary of the method: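 LiTryS in 100 mM HEPES pH 7.4, 10 mM MgSO4, 0.5 mM EDTA, 5 mM DTT at 28 °C. Enzyme-started, linear 15 min, colorimetric stop, A650 after 20 min. Variable GSH 100–3 µM (SP 13 mM, ATP 200 µM); ATP 200–6 µM (SP 13 mM, GSH 250 µM); SP 13–0.41 mM or GSP 250–7.8 µM (ATP 200 µM, GSH 250 µM).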

[7] = test system: L. infantum amastigotes (WT and sKO); experiment: Intracellular low molecular mass thiols, amastigotes in J774 macrophages; type: cell-based, Leishmania infantum; settings: 1 µM, 24 h, vs non-treated control
Summary of the method: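 J774 macrophages at 50% confluence were infected with stationary-phase L. infantum WT or single knockout promastigotes (1:40) for 2 h at room temperature, then 22 h at 37 °C. After washing, cells were treated or not with 1 µM test compound for 24 h. Thiols were reduced with NaBH4, labelled with monobromobimane, then separated by C18 HPLC against standards. Non-infected macrophage GSH was subtracted, and values are fold-change versus non-treated. At least duplicates; t-test.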

[8] = 30 µM, NA = not active (enzyme activity > 95%)

SMILES: Nc1ncnc2c1ncn2[C@@H]1O[C@H](COP(=O)(O)OP(=O)(O)O)[C@@H](O)[C@H]1O [ADP]
- Ki (LiTryS [1]): 90 µM

SMILES: C[C@@H]1[C@H](O)[C@@H](C)/C=C/C=C/C=C/C=C/C=C/C=C/C=C/[C@H](O[C@@H]2O[C@H](C)[C@@H](O)[C@H](N)[C@@H]2O)C[C@@H]2O[C@](O)(C[C@@H](O)C[C@@H](O)[C@H](O)CC[C@@H](O)C[C@@H](O)CC(=O)O[C@H]1C)C[C@H](O)[C@H]2C(=O)O [Amphotericin B, reference compound]
- SI, L. braziliensis amastigotes [2]: 59
- SI, L. infantum amastigotes (L. infantum amastigotes): 100

SMILES: O=C1Cc2c([nH]c3ccc(Br)cc23)-c2ccc(Cl)cc2N1 [Compound 1, 3-Chlorokenpaullone]
- % TryS inhibition at 30 µM, TbTryS (TbTryS; [8]): inactive
- % TryS inhibition at 30 µM, TcTryS (TcTryS; [8]): inactive
- % TryS inhibition at 30 µM, LiTryS [3, 8]: inactive
- % cytotoxicity at 200 µM, macrophages ([4]; 200 µM): 0 at 200 µM %

SMILES: Cl.O=C(CN1C(=O)Cc2c([nH]c3ccc(Br)cc23)-c2ccc(Cl)cc21)N1CCNCC1 [Compound 20]
- IC50 (TbTryS; IC50 value, TbTryS, ± 2σ, ~30 assumed for 50 ± 5% inhibition at 30 µM): ~30 µM
- IC50 ([3]; IC50 value, LiTryS): 0.3 µM
- CC50 ([4]; read-out: CC50, macrophages): 8.1 ± 0.1 µM
- T(SH)2 decrease, WT promastigotes ([5]; WT cells): 88%
- T(SH)2 content, sKO promastigotes ([5]; sKO cells, detection limit 0.5 nmol T(SH)2/100 million cells): undetectable
- % infection by L. braziliensis at 5 µM ([2]; 5 µM, 24 h, relative to infected non-treated macrophages): 15% and 15 ± 1 at 5 µM %
- SI, L. braziliensis amastigotes [2]: ≥ 21
- Inhibition mode with respect to ATP and GSH (LiTryS [6]; ATP or GSH variable): uncompetitive inhibition
- Inhibition mode with respect to SP and GSP (LiTryS [6]; SP or GSP variable): competitive inhibition
- SI, L. infantum amastigotes (L. infantum amastigotes): 9
- GSH accumulation, WT amastigotes [7]: 16 fold
- GSH accumulation, sKO amastigotes [7]: 10 fold
- T(SH)2 depletion, WT amastigotes [7]: about 40%
- T(SH)2 depletion, sKO amastigotes [7]: ~82%

SMILES: CN1CCN(C(=O)CN2C(=O)Cc3c([nH]c4ccc(Br)cc34)-c3ccc(Cl)cc32)CC1 [Compound 21, 9-Bromo-3-chloro-5-[2-(4-methylpiperazin-1-yl)-2-oxoethyl]-7,12-dihydrobenzo[2,3]azepino[4,5-b]indol-6(5H)one]
- IC50 ([3]; read-out: IC50 value, LiTryS): 0.4 ± 0.1 µM
- % infection by L. braziliensis at 10 µM ([2]; 10 µM, 24 h, relative to infected non-treated macrophages): 65 ± 7%
- SI, L. braziliensis amastigotes [2]: 5
- EC50 (L. infantum amastigotes; read-out: EC50, amastigotes L. infantum, intracellular amastigotes in J774, 24 h): 1000 ± 500 nM

SMILES: CC(C)(C)OC(=O)N1CCN(CCNC(=O)CN2C(=O)Cc3c([nH]c4ccc(Br)cc34)-c3ccc(Cl)cc32)CC1 [Compound 34]
- IC50 (TcTryS): 20 µM
- IC50 ([3]; IC50 value, LiTryS): ~30 µM

SMILES: CC(C)(C)OC(=O)NCCCCNC(=O)CN1C(=O)Cc2c([nH]c3ccc(Br)cc23)-c2ccc(Cl)cc21 [Compound 36]
- IC50 (TcTryS): 25 µM
- IC50 ([3]; IC50 value, LiTryS): ~30 µM
